Measurements published in ChEMBL document CHEMBL1155930, “Novel dimeric aryldiketo containing inhibitors of HIV-1 integrase: effects of the phenyl substituent and the linker orientation” (Bioorg Med Chem, 2008).

Tests used:
[1] = target: T1, Human immunodeficiency virus type 1 integrase (Human immunodeficiency virus 1, UniProt Q7ZJM1); experiment: Inhibition of wild-type HIV1 integrase 3'-processing activity using [32P]-labeled linear oligonucleotide substrate by polyacrylamide gel electrophoresis
T1 sequence (Q7ZJM1 whole entry): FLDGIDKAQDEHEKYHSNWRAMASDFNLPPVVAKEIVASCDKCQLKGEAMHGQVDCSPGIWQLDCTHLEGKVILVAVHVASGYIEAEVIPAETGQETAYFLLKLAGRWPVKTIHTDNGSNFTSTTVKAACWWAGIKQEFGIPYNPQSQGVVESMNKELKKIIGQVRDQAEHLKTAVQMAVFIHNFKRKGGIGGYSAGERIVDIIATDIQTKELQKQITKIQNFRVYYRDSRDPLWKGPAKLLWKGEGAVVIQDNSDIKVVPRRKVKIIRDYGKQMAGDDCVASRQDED
Procedure, shortened: (§1)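 Wild-type IN (final 200 nM) preincubated with inhibitor for 30 min at 30 °C in buffer containing 50 mM NaCl, 1 mM HEPES pH 7.5, 50 μM EDTA, 50 μM DTT, 10% glycerol, 7.5 mM MnCl2, 0.1 mg/mL BSA, 10 mM 2-mercaptoethanol, 10% DMSO, 25 mM MOPS pH 7.2. Then 20 nM 5'-32P-labeled annealed 21-mer duplex added, 1 h more. Quenched with formamide loading dye. IC50 from log concentration vs percent inhibition.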

[2] = target: T1, Human immunodeficiency virus type 1 integrase; experiment: Inhibition of wild-type HIV1 integrase strand transfer activity using [32P]-labeled linear oligonucleotide substrate by polyacrylamide gel electrophoresis; procedure, shortened: as §1

IC50 [1] [µM] | IC50 [2] [µM] | SMILES
56 | 1.8 | O=C(CC(=O)c1cccc(OCc2ccccc2)c1)C(=O)N1CCN(C(=O)C(=O)CC(=O)c2cccc(OCc3ccccc3)c2)CC1
> 100 | 17 | O=C(O)/C(O)=C/C(=O)c1ccccc1Cl
23 | < 0.4 | O=C(CC(=O)c1cccc(OCc2ccccc2)c1)C(=O)NC1CCN(C(=O)C(=O)CC(=O)c2cccc(OCc3ccccc3)c2)CC1
> 100 | 25 | O=C(CC(=O)c1ccc(C(F)(F)F)cc1)C(=O)N1CCN(C(=O)C(=O)CC(=O)c2ccc(C(F)(F)F)cc2)CC1
55 | < 0.4 | COc1ccc(C(=O)/C=C(\O)C(=O)O)cc1OCc1ccccc1
> 100 | > 100 | O=C(CC(=O)c1ccccc1Cl)C(=O)N1CCN(C(=O)C(=O)CC(=O)c2ccccc2Cl)CC1
> 100 | 29 | O=C(CC(=O)c1ccc(F)cc1)C(=O)N1CCN(C(=O)C(=O)CC(=O)c2ccc(F)cc2)CC1
99 | 7 | COC(=O)/C(O)=C/C(=O)c1cccc(NC(=O)OCc2ccccc2)c1
> 100 | > 100 | COC(=O)/C(O)=C/C(=O)c1cccc(N(Cc2ccccc2)Cc2ccccc2)c1
> 100 | 26 | COc1cccc(C(=O)CC(=O)C(=O)N2CCN(C(=O)C(=O)CC(=O)c3cccc(OC)c3)CC2)c1
> 100 | 45 | O=C(O)/C(O)=C/C(=O)c1ccc([N+](=O)[O-])cc1
> 100 | 27 | COc1cccc(C(=O)/C=C(\O)C(=O)O)c1
> 100 | 41 | O=C(CC(=O)c1ccc(C(F)(F)F)cc1)C(=O)NC1CCC(NC(=O)C(=O)CC(=O)c2ccc(C(F)(F)F)cc2)CC1 (stereo not drawn)
> 100 | 100 | CC(C)(C)OC(=O)N1CCC(NC(=O)/C(O)=C/C(=O)c2ccc(F)cc2)CC1

The next lines start with the molecule.

SMILES | IC50 [1] [µM] | IC50 [2] [µM]
Cc1cc(C(=O)/C=C(\O)C(=O)O)ccc1Cl | 94 | 4.7
O=C(O)/C(O)=C/C(=O)c1ccccc1F | > 100 | 58
COC(=O)/C(O)=C/C(=O)c1ccc(OC)c(OCc2ccccc2)c1 | > 100 | 16
O=C(CC(=O)c1cccc(OCc2ccccc2)c1)C(=O)OC1CCN(C(=O)C(=O)CC(=O)c2cccc(OCc3ccccc3)c2)CC1 | 91 | 3
O=C(CC(=O)c1cccc(OCc2ccccc2)c1)C(=O)NC1CCC(NC(=O)C(=O)CC(=O)c2cccc(OCc3ccccc3)c2)CC1 (stereo not drawn) | > 100 | 7
O=C(O)/C(O)=C/C(=O)c1ccc(C(F)(F)F)cc1 | > 100 | 33
COC(=O)/C(O)=C/C(=O)c1ccccc1F | > 100 | > 100
O=C(CC(=O)c1ccccc1F)C(=O)NC1CCC(NC(=O)C(=O)CC(=O)c2ccccc2F)CC1 (stereo not drawn) | > 100 | 55
O=C(CC(=O)c1ccc(F)cc1)C(=O)NC1CCN(C(=O)C(=O)CC(=O)c2ccc(F)cc2)CC1 | > 100 | 88
COC(=O)/C(O)=C/C(=O)c1cccc(Cc2ccccc2F)c1 | 26 | 0.6
O=C(O)/C(O)=C/C(=O)c1ccccc1 | > 100 | 24.2
COc1cccc(C(=O)CC(=O)C(=O)NC2CCC(NC(=O)C(=O)CC(=O)c3cccc(OC)c3)CC2)c1 (stereo not drawn) | > 100 | 26
COC(=O)/C(O)=C/C(=O)c1ccc(F)cc1 | > 100 | > 100
O=C(CC(=O)c1ccc(F)cc1)C(=O)NC1CCC(NC(=O)C(=O)CC(=O)c2ccc(F)cc2)CC1 (stereo not drawn) | > 100 | 35.5
O=C(CC(=O)c1ccccc1Cl)C(=O)NC1CCN(C(=O)C(=O)CC(=O)c2ccccc2Cl)CC1 | 99 | 31
COC(=O)/C(O)=C/C(=O)c1cccc(OCc2ccccc2)c1 | > 100 | 14
O=C(O)/C(O)=C/C(=O)c1cccc(OCc2ccccc2)c1 | 19 | < 0.4
CCCCCC12CCC(C(=O)Nc3cccc(C(=O)CC(=O)C(=O)O)c3)(CC1)CC2 | > 100 | 14
COc1cccc(C(=O)CC(=O)C(=O)NC2CCN(C(=O)C(=O)CC(=O)c3cccc(OC)c3)CC2)c1 | > 100 | 53
O=C(CC(=O)c1ccccc1Cl)C(=O)NC1CCC(NC(=O)C(=O)CC(=O)c2ccccc2Cl)CC1 (stereo not drawn) | 92 | 30
